For 48 compounds, IC50 and inhibition results are on record in ChEMBL document CHEMBL3414429, “3,4-diaminobenzoic acid derivatives as inhibitors of the oxytocinase subfamily of M1 aminopeptidases with immune-regulating properties” (J Med Chem, 2015).

Active and inactive are the calls of the source. No cut-off for these calls is given here. A value given as a limit tells only on which side of the number the result lay.

The target in assay [1] is T1, Endoplasmic reticulum aminopeptidase 1 (Homo sapiens, UniProt Q9NZ08). Description: Inhibition of human recombinant ERAP1 expressed in baculovirus infected Sf9 cells using L-leucine-7-amido-4-methyl coumarin as substrate after 5 to 10 mins by fluorescence assay.
Assay [2] addresses T1, Endoplasmic reticulum aminopeptidase 1. Description: Inhibition of human recombinant ERAP1 expressed in baculovirus infected […] using L-leucine-7-amido-4-methyl coumarin as substrate up to 100 uM after 5 to 10 mins by fluorescence assay. The procedure, abridged: (§1)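 Recombinant human enzymes made in baculovirus-infected Hi5 cells, kept in 10 mM HEPES pH 7, 100 mM NaCl, 10% glycerol. ERAP1 30 nM, ERAP2 6 nM or IRAP 6 nM with 50 μM substrate (L-AMC for ERAP1 and IRAP, R-AMC for ERAP2) and varied inhibitor. Fluorescence rise followed at ex 380/em 460; IC50 from fit of activity against inhibitor concentration.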

Assay [3] addresses T2, Endoplasmic reticulum aminopeptidase 2 (Homo sapiens, UniProt Q6P179). Put plainly: Inhibition of human recombinant ERAP2 expressed in baculovirus infected cabbage looper ovary Hi5 cells using L-arginyl-7-amido-4-methyl coumarin as substrate after 5 to 10 mins by fluorescence assay. Details: species or system Female gonad, BTI-TN-5B1-4.
The target of assay [4] is T2, Endoplasmic reticulum aminopeptidase 2. Put plainly: Inhibition of human recombinant ERAP2 expressed in baculovirus infected cabbage looper ovary Hi5 cells using L-arginyl-7-amido-4-methyl coumarin as substrate up to 100 uM after 5 to 10 mins by fluorescence assay. Conditions: BTI-TN-5B1-4. The procedure, abridged: as §1
The target of assay [5] is Leucyl-cystinyl aminopeptidase (Homo sapiens, UniProt Q9UIQ6). Description: Inhibition of human recombinant IRAP expressed in baculovirus infected cabbage looper ovary Hi5 cells using L-leucine-7-amido-4-methyl coumarin as substrate up to 100 uM after 5 to 10 mins by fluorescence assay. Conditions: BTI-TN-5B1-4. The procedure, abridged: as §1
Chain of Leucyl-cystinyl aminopeptidase (Q9UIQ6 whole entry): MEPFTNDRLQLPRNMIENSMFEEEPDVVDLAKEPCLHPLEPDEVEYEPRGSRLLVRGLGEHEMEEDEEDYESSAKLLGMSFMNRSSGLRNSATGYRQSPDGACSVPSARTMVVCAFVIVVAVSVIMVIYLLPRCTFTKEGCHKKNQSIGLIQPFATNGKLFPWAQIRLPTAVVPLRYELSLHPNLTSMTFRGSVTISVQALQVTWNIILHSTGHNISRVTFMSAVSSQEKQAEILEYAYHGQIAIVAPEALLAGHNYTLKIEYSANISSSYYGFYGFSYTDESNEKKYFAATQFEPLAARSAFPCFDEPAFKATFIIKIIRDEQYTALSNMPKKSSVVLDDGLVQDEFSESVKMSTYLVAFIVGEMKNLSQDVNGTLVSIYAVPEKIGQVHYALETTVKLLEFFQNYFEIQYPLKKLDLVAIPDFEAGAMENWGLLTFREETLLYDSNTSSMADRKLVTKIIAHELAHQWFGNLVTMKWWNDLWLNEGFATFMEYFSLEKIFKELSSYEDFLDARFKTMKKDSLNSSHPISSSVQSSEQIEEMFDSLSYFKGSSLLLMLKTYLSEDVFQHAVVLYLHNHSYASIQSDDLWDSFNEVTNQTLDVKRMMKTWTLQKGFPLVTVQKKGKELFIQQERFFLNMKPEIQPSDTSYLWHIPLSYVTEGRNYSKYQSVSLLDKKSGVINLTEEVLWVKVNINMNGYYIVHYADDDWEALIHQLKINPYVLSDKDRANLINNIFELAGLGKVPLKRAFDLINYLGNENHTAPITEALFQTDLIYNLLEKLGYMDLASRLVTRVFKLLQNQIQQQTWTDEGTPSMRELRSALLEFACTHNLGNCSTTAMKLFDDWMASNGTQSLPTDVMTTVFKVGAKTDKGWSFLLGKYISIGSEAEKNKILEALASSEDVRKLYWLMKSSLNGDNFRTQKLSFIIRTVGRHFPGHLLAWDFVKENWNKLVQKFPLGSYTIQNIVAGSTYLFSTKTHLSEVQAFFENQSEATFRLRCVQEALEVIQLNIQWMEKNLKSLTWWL

T2 sequence (Q6P179 whole entry): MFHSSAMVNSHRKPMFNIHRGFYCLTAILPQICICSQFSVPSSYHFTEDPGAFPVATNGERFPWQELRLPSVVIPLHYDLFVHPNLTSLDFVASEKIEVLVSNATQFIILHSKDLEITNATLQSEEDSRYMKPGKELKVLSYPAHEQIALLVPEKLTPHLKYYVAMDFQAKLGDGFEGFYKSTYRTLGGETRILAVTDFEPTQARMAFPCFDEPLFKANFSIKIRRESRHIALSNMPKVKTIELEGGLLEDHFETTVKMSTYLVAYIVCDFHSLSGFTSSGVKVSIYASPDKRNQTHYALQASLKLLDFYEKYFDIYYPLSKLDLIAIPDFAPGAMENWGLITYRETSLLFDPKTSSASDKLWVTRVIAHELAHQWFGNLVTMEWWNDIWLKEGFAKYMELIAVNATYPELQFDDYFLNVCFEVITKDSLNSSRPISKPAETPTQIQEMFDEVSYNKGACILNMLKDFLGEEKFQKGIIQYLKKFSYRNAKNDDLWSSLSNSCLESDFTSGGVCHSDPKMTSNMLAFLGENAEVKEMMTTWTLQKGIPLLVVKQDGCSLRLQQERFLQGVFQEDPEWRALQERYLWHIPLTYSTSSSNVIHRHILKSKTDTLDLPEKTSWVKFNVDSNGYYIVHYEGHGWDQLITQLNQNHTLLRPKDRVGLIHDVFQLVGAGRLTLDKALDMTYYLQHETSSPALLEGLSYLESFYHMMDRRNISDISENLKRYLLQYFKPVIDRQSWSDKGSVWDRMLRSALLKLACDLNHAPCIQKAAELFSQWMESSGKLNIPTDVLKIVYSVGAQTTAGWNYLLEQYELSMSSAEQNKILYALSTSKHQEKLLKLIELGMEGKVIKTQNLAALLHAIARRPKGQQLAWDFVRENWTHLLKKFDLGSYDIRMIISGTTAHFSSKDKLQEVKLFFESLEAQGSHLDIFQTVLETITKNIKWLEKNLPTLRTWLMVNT
T1 sequence (Q9NZ08 whole entry): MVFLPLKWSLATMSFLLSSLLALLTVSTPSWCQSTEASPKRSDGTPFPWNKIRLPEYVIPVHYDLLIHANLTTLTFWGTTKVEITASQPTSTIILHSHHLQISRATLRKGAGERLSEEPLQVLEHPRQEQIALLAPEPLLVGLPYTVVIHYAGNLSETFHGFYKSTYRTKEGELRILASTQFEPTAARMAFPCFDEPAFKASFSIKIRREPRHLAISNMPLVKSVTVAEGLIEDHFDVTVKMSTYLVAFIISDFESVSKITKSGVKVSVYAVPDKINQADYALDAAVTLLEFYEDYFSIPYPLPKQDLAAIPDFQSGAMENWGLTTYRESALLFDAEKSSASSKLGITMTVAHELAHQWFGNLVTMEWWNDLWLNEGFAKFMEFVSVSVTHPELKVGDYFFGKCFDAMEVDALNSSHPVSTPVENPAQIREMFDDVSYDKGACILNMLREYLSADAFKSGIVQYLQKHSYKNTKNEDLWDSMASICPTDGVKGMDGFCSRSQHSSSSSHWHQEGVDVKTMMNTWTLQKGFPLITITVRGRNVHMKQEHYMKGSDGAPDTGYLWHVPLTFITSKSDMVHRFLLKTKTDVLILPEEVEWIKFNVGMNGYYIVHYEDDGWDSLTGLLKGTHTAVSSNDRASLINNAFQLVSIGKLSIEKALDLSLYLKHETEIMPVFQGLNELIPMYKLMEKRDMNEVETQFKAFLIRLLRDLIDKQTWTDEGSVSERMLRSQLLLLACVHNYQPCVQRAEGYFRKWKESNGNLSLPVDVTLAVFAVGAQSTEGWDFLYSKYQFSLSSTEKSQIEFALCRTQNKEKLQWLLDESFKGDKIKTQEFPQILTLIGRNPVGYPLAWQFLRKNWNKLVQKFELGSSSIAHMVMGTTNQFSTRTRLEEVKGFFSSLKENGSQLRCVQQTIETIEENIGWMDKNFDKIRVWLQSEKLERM

Consider `COC(=O)c1ccc(NC(=O)[C@@H](N)CCc2ccccc2)c(N)c1`, for which the IC50 (as a rule, the concentration that inhibits the measured activity by half) in assay [1] was more than 100 µM.

`CCCC[C@H](N)C(=O)Nc1ccc(C(=O)OC)cc1N`: in assay [2], the inhibition entry is “inactive”.

On to `CC(C)[C@H](NC(=O)c1ccc(N)c(NC(=O)[C@@H](N)Cc2ccc(O)cc2)c1)C(=O)O`, for which, in assay [2], the inhibition entry was “inactive”. Also, in assay [3], the IC50 was more than 100 µM.

As for `COC(=O)[C@H](Cc1ccc(O)cc1)NC(=O)c1ccc(NC(=O)[C@@H](N)Cc2ccc(OCc3ccccc3)cc2)c(N)c1`, the inhibition result in assay [2] was “inactive”.

For `COC(=O)c1ccc(N)c(NC(=O)[C@@H](N)CCc2ccc(O)cc2)c1`, the inhibition entry in assay [4] is “inactive”. The IC50 in assay [1] is more than 100 µM.

`Nc1ccc(C(=O)O)cc1NC(=O)[C@@H](N)Cc1ccc(O)cc1`: in assay [1], the IC50 is more than 100 µM.

On to `COC(=O)[C@H](Cc1ccc(O)cc1)NC(=O)c1ccc(N)c(NC(=O)[C@@H](N)Cc2ccc(O)cc2)c1`, for which the IC50 in assay [1] worked out at 110 µM.

`COC(=O)[C@H](CCCCN)NC(=O)c1ccc(NC(=O)[C@@H](N)Cc2ccc(O)cc2)c(N)c1`: the IC50 in assay [1] and in assay [3] was more than 100 µM each time.

With `COC(=O)[C@H](CCCNC(=N)N)NC(=O)c1ccc(N)c(N)c1`, the inhibition result in assay [4] is “inactive”.

For the compound `Nc1ccc(C(=O)O)cc1NC(=O)[C@@H](N)Cc1ccc(OCc2ccccc2)cc1`, the inhibition result in assay [4] and in assay [2] was “inactive” throughout.

As for `COC(=O)c1ccc(N)c(NC(=O)[C@@H](N)CCCNC(=N)N)c1`, in assay [2], the inhibition result was “inactive”.

In the case of `COC(=O)c1ccc(NC(=O)[C@@H](N)CC(C)C)c(N)c1`, the inhibition result in assay [5] and in assay [2] was “inactive” throughout. Moreover, the IC50 in assay [3] was more than 100 µM.

For the compound `COC(=O)[C@H](CCCCN)NC(=O)c1ccc(N)c(NC(=O)[C@@H](N)CC(C)C)c1`, the inhibition entry in assay [5] and in assay [2] was “inactive” in each case.

Turning to `COC(=O)c1ccc(N)c(NC(=O)[C@@H](N)CC(C)C)c1`, the inhibition entry in assay [4], in assay [5] and in assay [2] was “inactive” in each case.

For `COC(=O)[C@H](CCCCN)NC(=O)c1ccc(NC(=O)[C@@H](N)CCCNC(=N)N)c(N)c1`, the inhibition entry in assay [2] was “inactive”.

As for `CCCC[C@H](N)C(=O)Nc1ccc(C(=O)N[C@H](C(=O)OCc2ccccc2)C(C)C)cc1N`, the IC50 in assay [1] is more than 100 µM.

Turning to `CCCC[C@H](N)C(=O)Nc1cc(C(=O)N[C@@H](Cc2ccc(O)cc2)C(=O)OC)ccc1N`, the IC50 in assay [1] was more than 100 µM.

Take `COC(=O)c1ccc(N)c(NC(=O)[C@@H](N)Cc2ccc(O)cc2)c1`: in assay [2], the inhibition result is “inactive”. The IC50 in assay [3] is more than 100 µM.

For `COC(=O)[C@H](Cc1ccc(O)cc1)NC(=O)c1ccc(N)c(N)c1`, the inhibition result in assay [4] and in assay [2] was “inactive” each time.

For the compound `COC(=O)c1ccc(NC(=O)[C@@H](N)Cc2ccc(OCc3ccccc3)cc2)c(N)c1`, the inhibition entry in assay [4] and in assay [2] was “inactive” each time.

Consider `COC(=O)c1ccc(N)c(NC(=O)[C@@H](N)Cc2ccc(OCc3ccccc3)cc2)c1`, for which the inhibition entry in assay [4] and in assay [2] was “inactive” each time.

As for `NCCCC[C@H](NC(=O)c1ccc(N)c(NC(=O)[C@@H](N)Cc2ccccc2)c1)C(=O)O`, in assay [2], the inhibition entry was “inactive”.

For the compound `Nc1cc(C(=O)N[C@@H](Cc2c[nH]c3ccccc23)C(=O)OCc2ccccc2)ccc1NC(=O)[C@@H](N)CCc1ccc(OCc2ccccc2)cc1`, the inhibition result in assay [2] is “inactive”.

Turning to `COC(=O)[C@H](CCCCN)NC(=O)c1ccc(N)c(N)c1`, the inhibition result in assay [4] was “inactive”. For the same compound, in assay [1], the IC50 was more than 100 µM.

`COC(=O)[C@@H](NC(=O)c1ccc(N)c(NC(=O)[C@@H](N)Cc2ccc(O)cc2)c1)[C@@H](C)O`: the IC50 in assay [1] was more than 100 µM.

With `CC(C)[C@H](NC(=O)c1ccc(NC(=O)[C@@H](N)CCc2ccccc2)c(N)c1)C(=O)OCc1ccccc1`, the inhibition result in assay [2] was “inactive”. For the same compound, the IC50 in assay [3] was more than 100 µM.

With `CCCC[C@H](N)C(=O)Nc1cc(C(=O)OC)ccc1N`, in assay [1], the IC50 is more than 100 µM.

For the compound `Nc1ccc(C(=O)N[C@@H](Cc2c[nH]c3ccccc23)C(=O)OCc2ccccc2)cc1NC(=O)[C@@H](N)CCc1ccc(OCc2ccccc2)cc1`, the IC50 in assay [1] and in assay [3] was more than 100 µM each time.

Turning to `COC(=O)c1ccc(N)c(NC(=O)[C@@H](N)CCc2ccc(OCc3ccccc3)cc2)c1`, the inhibition result in assay [4] and in assay [2] was “inactive” in each case.

Take `CC(C)[C@H](NC(=O)c1ccc(N)c(NC(=O)[C@@H](N)Cc2ccc(O)cc2)c1)C(=O)OCc1ccccc1`: the inhibition entry in assay [2] is “inactive”.

As for `CC(C)[C@H](NC(=O)c1ccc(NC(=O)[C@@H](N)CCc2ccccc2)c(N)c1)C(=O)O`, in assay [2], the inhibition result was “inactive”. In addition, the IC50 in assay [3] is more than 100 µM.

`Nc1ccc(C(=O)N[C@@H](Cc2c[nH]c3ccccc23)C(=O)O)cc1N`: the IC50 in assay [1] was more than 100 µM.

`Nc1ccc(C(=O)N[C@@H](Cc2c[nH]c3ccccc23)C(=O)O)cc1NC(=O)[C@@H](N)CCc1ccc(O)cc1`: the IC50 in assay [3] is more than 100 µM.

Turning to `COC(=O)[C@H](CCCCN)NC(=O)c1ccc(N)c(NC(=O)[C@@H](N)CCCNC(=N)N)c1`, the inhibition result in assay [5] is “inactive”.

As to `NCCCC[C@H](NC(=O)c1ccc(N)c(NC(=O)[C@@H](N)Cc2ccc(O)cc2)c1)C(=O)O`, in assay [2], the inhibition result was “inactive”.

With `CC(C)[C@H](NC(=O)c1ccc(N)c(NC(=O)[C@@H](N)CCCNC(=N)N)c1)C(=O)O`, the inhibition result in assay [2] is “inactive”.

As to `COC(=O)[C@H](CCCCN)NC(=O)c1ccc(N)c(NC(=O)[C@@H](N)CCc2ccc(O)cc2)c1`, the IC50 in assay [1] is more than 100 µM.

On to `COC(=O)[C@H](CCCCN)NC(=O)c1ccc(N)c(NC(=O)[C@@H](N)CCc2ccc(OCc3ccccc3)cc2)c1`, for which, in assay [1], the IC50 was more than 100 µM.

Regarding `Nc1ccc(C(=O)N[C@@H](Cc2c[nH]c3ccccc23)C(=O)O)cc1NC(=O)[C@@H](N)Cc1ccc(O)cc1`, the IC50 in assay [3] stood at 40 µM.

As to `COC(=O)c1ccc(NC(=O)[C@@H](N)Cc2ccc(O)cc2)c(N)c1`, in assay [2], the inhibition result was “inactive”.

Turning to `CC(C)C[C@H](N)C(=O)Nc1cc(C(=O)O)ccc1N`, the inhibition result in assay [4], in assay [5] and in assay [2] was “inactive” in each case.

As for `Nc1ccc(C(=O)N[C@@H](Cc2c[nH]c3ccccc23)C(=O)OCc2ccccc2)cc1N`, in assay [2], the inhibition result was “inactive”. In addition, the half-inhibitory concentration (IC50) in assay [3] is more than 100 µM.

Turning to `COC(=O)[C@H](CCCCN)NC(=O)c1ccc(N)c(NC(=O)[C@@H](N)COCc2ccccc2)c1`, the inhibition result in assay [4], in assay [5] and in assay [2] was “inactive” in each case.

As to `COC(=O)[C@H](CCCN)NC(=O)c1ccc(N)c(NC(=O)[C@@H](N)CCc2ccccc2)c1`, the inhibition result in assay [4], in assay [5] and in assay [2] was “inactive” each time.

Regarding `N=C(N)NCCC[C@H](N)C(=O)Nc1cc(C(=O)O)ccc1N`, in assay [2], the inhibition entry is “inactive”. The IC50 in assay [3] was more than 100 µM.

For the compound `COC(=O)c1ccc(NC(=O)[C@@H](N)CCCNC(=N)N)c(N)c1`, in assay [2], the inhibition entry is “inactive”.

In the case of `COC(=O)[C@H](CCCCN)NC(=O)c1ccc(NC(=O)[C@@H](N)CCc2ccccc2)c(N)c1`, the inhibition result in assay [4] and in assay [2] was “inactive” each time.

Turning to `CCCC[C@H](N)C(=O)Nc1ccc(C(=O)N[C@@H](CCCCN)C(=O)OC)cc1N`, the inhibition result in assay [2] was “inactive”.
